Series [1] in a line: Distribution coefficient (D %) between octanol and buffer of pH 7.4. As to conditions: octanol/water. Format: physicochemical.
A short description of series [2]: Dissociation constant (pKa) (determined in 30% EtOH). The class given is physicochemical.
For series [3], the system named is Felis catus. Nature of the series: Mortality of animals recorded as the number of animals dead out of the total animals (42) taken for the study at dose 1 mg/kg. The class given is functional. In short, it runs like this:
(§1)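 Adult conditioned cats (2.5–4 kg) under iv methohexital (13.25 mg/kg, plus 2.75 mg/kg if needed) received machine-induced acceleration/deceleration head injury. Forty min later they were paralysed with gallamine and ventilated with 6% O2/94% N2 for 60 min (arterial pO2 23 ± 1 torr). Drug was given iv 20 min post-injury, before hypoxemia. Mortality was scored as dead/total, chi-square tested.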

The species entered for series [4] is Felis catus. The experiment in a line: In vitro inhibition of HCO3- stimulated swelling in cat cerebrocortical tissue slice. Format: functional. The following applies: read-out: I 50. In short, it runs like this: (§2)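 Cat cerebral cortex slices (~150 mg, 0.5 mm) incubated aerobically 60 min at 37 °C in K+-rich (27 mM) Hepes-buffered saline-glucose with test compound as Na salt. HCO3- (NaHCO3 or TEAB) added from sidearm at 20 min to 10 mM final; HCO3- flasks gassed with 2.5% CO2/97.5% O2. Swelling by reweighing; Na+/K+ by flame photometry, Cl- by amperometric titration. Units: per g initial fresh weight; means ± SE, Student's t test.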

The species named for series [5] is Felis catus. Nature of the series: (§3) Evaluated for Potassium ion content of Cerebrocortical slices in cat with out additions. Format: functional. In a few lines: as §2
The species named for series [6] is Felis catus. Nature of the series: (§4) Evaluated for chloride ion content of Cerebrocortical slices in cat with out additions. The class given is functional. In short, it runs like this: as §2
The species named for series [7] is Felis catus. Nature of the series: In vitro inhibition of tissue swelling of Cerebrocortical slices from cat with out additions. Format: functional. In a few lines:
as §2

The species entered for series [8] is Felis catus. Nature of the series: Evaluated for Potassium ion content of Cerebrocortical slices in cat with addition of Sodium Bicarbonate (NaHCO3). Format: functional. In a few lines:
as §2

The species entered for series [9] is Felis catus. Nature of the series: Evaluated for Potassium ion content of Cerebrocortical slices in cat with addition of Triethylammonium Bicarbonate (TEAB). The class given is functional. In a few lines:
as §2

Series [10] is filed under the species Felis catus. Described as §3. The class given is functional. In short, it runs like this: as §2
The source holds these as a separate data set.

The species entered for series [11] is Felis catus. Nature of the series: Evaluated for Sodium ion content of Cerebrocortical slices in cat with addition of Sodium Bicarbonate (NaHCO3). Format: functional. In short, it runs like this: as §2
For series [12], the species on record is Felis catus. The experiment in a line: Evaluated for Sodium ion content of Cerebrocortical slices in cat with addition of Triethylammonium Bicarbonate (TEAB). The class given is functional. In short, it runs like this: as §2
The species entered for series [13] is Felis catus. The experiment in a line: Evaluated for Sodium ion content of Cerebrocortical slices in cat with out additions. Format: functional. In a few lines: as §2
Series [14] is filed under the species Felis catus. Nature of the series: Evaluated for chloride ion content of Cerebrocortical slices in cat with addition of Sodium Bicarbonate (NaHCO3). Format: functional. In a few lines: as §2
The species entered for series [15] is Felis catus. Nature of the series: Evaluated for chloride ion content of Cerebrocortical slices in cat with addition of Triethylammonium Bicarbonate (TEAB). Format: functional. In a few lines:
as §2

The species entered for series [16] is Felis catus. The series is described as §4. Format: functional. In a few lines: as §2
This is another data set of the same source.

The species named for series [17] is Felis catus. The experiment in a line: In vitro inhibition of tissue swelling of Cerebrocortical slices from cat with addition of Sodium Bicarbonate (NaHCO3). The class given is functional. In a few lines:
as §2

The species entered for series [18] is Felis catus. The experiment in a line: In vitro inhibition of tissue swelling of Cerebrocortical slices from cat with addition of Triethylammonium Bicarbonate (TEAB). The class given is functional. In short, it runs like this: as §2
The species named for series [19] is Pan troglodytes. Nature of the series: Relative salidiuretic efficacy was scored in chimpanzee; moderate. The class given is functional, organism-based. The following applies: Urine.
The species named for the next series is Canis familiaris. The experiment in a line: Relative salidiuretic efficacy was scored in dog; moderate. The class given is functional, organism-based. As to conditions: Canis lupus familiaris; Urine.
The species named for another series is Homo sapiens. The experiment in a line: Relative salidiuretic efficacy was scored in human; moderate. Format: functional, organism-based. As to conditions: Urine.
The species named for series [20] is Rattus norvegicus. Nature of the series: Relative salidiuretic efficacy was scored in Rat; moderate. The class given is functional, organism-based. As to conditions: Urine.
A short description of series [21]: Compound was tested for bicarbonate stimulated swelling of Cerebrocortical slices from cat with addition of Triethylammonium Bicarbonate (TEAB) (in vitro). The class given is functional. In short, it runs like this: as §2
A short description of series [22]: Compound was tested for bicarbonate stimulated swelling of Cerebrocortical slices from cat with addition of Sodium Bicarbonate (NaHCO3) (in vitro). In a few lines: as §2
For series [23], the species on record is Felis catus. The experiment in a line: Evaluated for Sodium ion content of Cerebrocortical slices in cat with out additions.
The species named for series [24] is Felis catus. The experiment in a line: In vitro inhibition of tissue swelling of Cerebrocortical slices from cat with out additions.
Series [25] is filed under the species Felis catus. Nature of the series: Evaluated for Potassium ion content of Cerebrocortical slices in cat with addition of Sodium Bicarbonate (NaHCO3) at a compound concentration of 1 X 10E-7 M.. Format: functional. In short, it runs like this: as §2
The species entered for series [26] is Felis catus. The experiment in a line: Evaluated for Potassium ion content of Cerebrocortical slices in cat with addition of Triethylammonium Bicarbonate (TEAB) at a compound concentration of 1 X 10E-5 M. The class given is functional. In short, it runs like this: as §2
The species entered for series [27] is Felis catus. The experiment in a line: Evaluated for Sodium ion content of Cerebrocortical slices in cat with addition of Sodium Bicarbonate (NaHCO3) at a compound concentration of 1 X 10E-5 M.. Format: functional. In short, it runs like this:
as §2

For series [28], the species on record is Felis catus. The experiment in a line: Evaluated for chloride ion content of Cerebrocortical slices in cat with addition of Triethylammonium Bicarbonate (TEAB) at a compound concentration of 1 X 10E-5 M. Format: functional. In a few lines: as §2
For series [29], the species on record is Felis catus. Nature of the series: In vitro inhibition of tissue swelling of Cerebrocortical slices from cat with addition of Sodium Bicarbonate (NaHCO3) at a compound concentration of 1 X 10E-7 M. The class given is functional. In short, it runs like this:
as §2

For series [30], the species on record is Pan troglodytes. Nature of the series: Relative salidiuretic efficacy was scored in chimpanzee; marked. Format: functional, organism-based. As to conditions: Urine.
Series [31] is filed under the species Rattus norvegicus. The experiment in a line: Relative salidiuretic efficacy was scored in Rat; marked. The class given is functional, organism-based. As to conditions: Urine.
Series [32] in a line: Evaluated for Potassium ion content of Cerebrocortical slices in cat with addition of Sodium Bicarbonate (NaHCO3) at a compound concentration of 1 X 10E-5 M. Format: functional, Felis catus. In a few lines:
as §2

Series [33] is described as follows: Evaluated for Sodium ion content of Cerebrocortical slices in cat with addition of Triethylammonium Bicarbonate (TEAB) at a compound concentration of 1 X 10E-5 M. Format: functional, Felis catus. In a few lines:
as §2

Series [34] is described as follows: Evaluated for chloride ion content of Cerebrocortical slices in cat with addition of Sodium Bicarbonate (NaHCO3) at a compound concentration of 1 X 10E-5 M.. The class given is functional, Felis catus. In a few lines:
as §2

The nature of series [35]: In vitro inhibition of tissue swelling of Cerebrocortical slices from cat with addition of Triethylammonium Bicarbonate (TEAB) at a compound concentration of 1 X 10E-5 M. Format: functional, Felis catus. In short, it runs like this:
as §2

For series [36], the species on record is Felis catus. The experiment in a line: In vitro inhibition of tissue swelling of Cerebrocortical slices from cat with addition of Sodium Bicarbonate (NaHCO3) at a compound concentration of 1 X 10E-5 M.. Format: functional. In a few lines: as §2
In series [37] the test system is Felis catus. The experiment in a line: Mortality of animals recorded as the number of animals dead out of the total animals (18) taken for the study at dose 30 mg/kg given q.i.d. The class given is functional. In short, it runs like this: as §1
Series [38] deals with Felis catus. The experiment in a line: Mortality of animals recorded as the number of animals dead out of the total animals (16) taken for the study at dose 1 mg/kg given q.i.d. The class given is functional.

In general, pKa refers to the negative logarithm of the acid dissociation constant. A lower pKa goes with a stronger acid or weaker base. As for `CC1(C2CCCC2)Cc2cc(OCC(=O)O)c(Cl)c(Cl)c2C1=O` (racemic), the Distribution in series [1] came to 90%. Further, the pKa in [2] worked out at 3.9. In addition, the Mortality in the series with Felis catus [3] was found to be 11. Also, in the series listed under Felis catus [4], the IC50 was found to be 0.2 µM. Moreover, the Activity in the series filed under Felis catus [5] was 94.4 µM/g; in the series listed under Felis catus [6] it was 90.2 µM/g; in the series listed under Felis catus [8], 97.1 µM/g; in the series filed under Felis catus [9], 91.4 µM/g; in the series filed under Felis catus [10] it was 93.5 µM/g; in the series listed under Felis catus [11], 116.3 µM/g. For the same compound, the Activity in the series filed under Felis catus [12] is 118.8 µM/g; in the series filed under Felis catus [13], 101.6 µM/g; in the series listed under Felis catus [14], 98.2 µM/g; in the series listed under Felis catus [15], 104.8 µM/g; in the series listed under Felis catus [16], 89.9 µM/g; in series [21] it was 100. Further, the Activity in series [22] turned out to be 100; in the series listed under Felis catus [23], 100.4 µM/g. Moreover, the Tissue swelling in the series filed under Felis catus [7] was found to be 179 µL/g; in the series filed under Felis catus [17] it was 268 µL/g; in the series filed under Felis catus [18] it was 293 µL/g; in the series filed under Felis catus [24], 170 µL/g. For the same compound, the Relative salidiuretic activity entry in the series filed under Pan troglodytes [19], in the series listed under Canis familiaris, in the series listed under Homo sapiens and in the series listed under Rattus norvegicus [20] was “marked” each time.
Turning to `C[C@]1(C2CCCC2)Cc2cc(OCC(=O)O)c(Cl)c(Cl)c2C1=O`, the Distribution in [1] is recorded as 90%. In series [2], this compound returned a pKa of 3.9. Also, the IC50 in the series listed under Felis catus [4] was 0.1 µM. Moreover, the Activity in the series filed under Felis catus [25] worked out at 98.4 µM/g; in the series listed under Felis catus [26] it was 95.9 µM/g; in the series listed under Felis catus [27] it was 101.8 µM/g; in the series listed under Felis catus [28] it was 84.1 µM/g; in [32], 92.4 µM/g; in [33] it was 100.9 µM/g. Besides, in series [34], the Activity came to 89 µM/g. The Tissue swelling in the series filed under Felis catus [29] amounted to 232 µL/g; in [35], 156 µM/g; in the series listed under Felis catus [36], 157 µL/g. In addition, the Relative salidiuretic activity entry in the series filed under Pan troglodytes [30], in the series filed under Canis familiaris and in the series listed under Rattus norvegicus [31] was “marked” in each case.
On to `C[C@H]1CC2C(C(O)CC3(C)C2CC[C@]3(O)C(=O)COC(=O)CCC(=O)[O-])C2(C)C=CC(=O)C=C12.[Na+]` (stereo partly specified), for which the Mortality in the series with Felis catus [37] stood at 9.
On to `CC(=O)Nc1nnc(S(N)(=O)=O)s1` [ACETAZOLAMIDE], for which the Distribution in series [1] stood at 22%. Also, the IC50 in the series listed under Felis catus [4] was determined as 2000 µM. For the same compound, the Mortality in the series with Felis catus [38] is on record as 8.

(Values after ChEMBL document CHEMBL1122058, “Agents for the treatment of brain injury. 1. (Aryloxy)alkanoic acids” (J Med Chem, 1982).)
